A selection: hits, their analogues and other compounds. The true share with any hit is near 1.7%.
Scp-1 inhibitor: inhibitors of human Scp-1 phosphatase | Q9GZU7 | Recombinant Scp1, phosphopeptide, malachite green phosphate absorbance | inhibition, % at 20 µM | 340,000 tested, 0.88% active;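 active means inhibition above about 50% at 20 µM, limit read from the data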;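 further: plate controls were DMSO wells with enzyme for no effect and wells lacking enzyme for full effect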
Target sequence (Q9GZU7 76-261 limits assumed): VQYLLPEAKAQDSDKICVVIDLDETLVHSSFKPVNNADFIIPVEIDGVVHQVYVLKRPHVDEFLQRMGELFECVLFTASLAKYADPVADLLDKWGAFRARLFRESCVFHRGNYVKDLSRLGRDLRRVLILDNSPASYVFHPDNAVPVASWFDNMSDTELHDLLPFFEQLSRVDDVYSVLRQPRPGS
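Times: enzyme reaction 45 min at room temperature, colour 5 min, stabilisation 30 min. Material: SCP-1 catalytic fragment, aa 76-261. Medium: Acidic Tris acetate buffer with magnesium and detergent. Signal: colorimetric free-phosphate detection, absorbance 630 nm. Read-out basis: % inhibition of SCP-1 phosphate liberation. Reagent: Phosphorylated 17-residue peptide substrate.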
LMPTP block: LMPTP (human) inhibition; recombinant LMPTP-A, OMFP fluorogenic substrate, fluorescence intensity; inhibition, % at 20 µM; 360,000 tested, 0.22% active; AID 651560;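 active means compounds that cut the enzyme signal by at least half of the control window in the single-dose screen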;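 further: plate controls were DMSO wells with enzyme plus substrate for no effect and substrate without enzyme for full effect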
Target sequence (P24666 whole entry, looked up): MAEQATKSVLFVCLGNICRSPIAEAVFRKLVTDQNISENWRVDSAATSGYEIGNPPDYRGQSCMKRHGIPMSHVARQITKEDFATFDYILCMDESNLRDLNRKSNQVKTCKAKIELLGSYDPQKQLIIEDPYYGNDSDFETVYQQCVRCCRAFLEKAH
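Test system: LMPTP-A phosphatase enzyme. Amount: LMPTP-A at 0.625 nM final in the reaction. Reagent: OMFP substrate, 400 µM final. Times: 50 min at room temperature. Signal: endpoint fluorescence intensity from OMFP dephosphorylation. Read-out basis: % inhibition. Benchmarks: no-enzyme and uninhibited controls.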
STEP inh: inhibitors of human striatal-enriched phosphatase STEP. P54829. recombinant STEP, OMFP fluorogenic substrate, fluorescence. inhibition, % at 20 µM. 360,000 tested, 0.25% active. AID 588621;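 active means inhibition at 20 µM, scaled per plate between control wells, above about 37%, limit read from the data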;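 further: 0% = DMSO with enzyme and substrate and 100% = substrate only without enzyme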
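Measure: Control-normalized % inhibition with plate pattern correction | Test system: STEP phosphatase, cell-free reaction | Medium: pH 6.0 Bis-Tris with DTT and Tween 20 | Technique: Fluorescence, 480/540 nm | Times: Reaction 20 min, ambient temperature | Doses: Single compound dose of 20 µM, 1% DMSO final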
DNMT1 inh: blocks human DNA methyltransferase DNMT1; 360,000 tested, 0.83% active; DNMT1 molecular beacon, Hinp1I cleavage, fluorescence; inhibition (reported as % activation of signal), % at 10 µM; in the data active means inhibition above about 50%
SUMO1-SIM PPI: modulators of human SUMO1-mediated protein-protein interactions | P63165 | SUMO1 binding to a labelled peptide, TR-FRET, 1 h | inhibition, % at 20 µM | 360,000 tested, 0.33% active | AID 602429; in the data active means inhibition above about 37%
Target sequence (P63165 whole entry, looked up): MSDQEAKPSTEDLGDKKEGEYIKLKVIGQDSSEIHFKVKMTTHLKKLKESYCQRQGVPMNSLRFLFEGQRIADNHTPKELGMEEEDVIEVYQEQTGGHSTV
Beacon interf DR: counter-screen for DNMT1 inhibitors: spectral interference, dose response | 200 tested, under 10 active | IC50, µM | shares compounds with DNMT1 inh | molecular beacon fluorescence; call rule not given here
DNMT1 inh conf: DNMT1 inhibition confirmation, single concentration. inhibition, % at 10 µM. 2,300 tested, 8% active. DNMT1 molecular beacon HinP1I cleavage, fluorescence. shares compounds with DNMT1 inh;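 active means average inhibition of at least 30% in the single-concentration confirmation test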
Beacon interf: counter-screen for DNMT1 inhibitors: spectral interference. DNMT1 molecular beacon spectral interference counterscreen, fluorescence 485/520. shares compounds with DNMT1 inh. AID 602387. activation (fluorescence interference), % at 10 µM. 2,300 tested, 1% active;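 active means activation of at least 30% at 10 µM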;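 further: DNMT1 catalytic domain with a HinP1I cleavage step and a FAM/dabcyl DNA beacon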
Numbers without * were called inactive; x = not tested or not shown; ! = repeats disagree.

SMILES	Scp-1 inhibitor	LMPTP block	STEP inh	DNMT1 inh	SUMO1-SIM PPI	DNMT1 inh conf	Beacon interf	others
CCc1nnc(NC(=O)c2oc3cc(C)c(C)cc3c2C)s1	-2	-1	1	53*	-3	1	-1
CN(C(=O)C1Cc2c(-c3ccccc3Oc3ccccc3)ccnc2O1)c1ccccc1 (stereo unspecified)	x	9	-2	76*	5	4	10
CS(=O)(=O)N1CCC(C(=O)Nc2cccc(Br)c2)CC1	-8	-2	1	-5	2	x	x
COc1ccc(C2N(S(=O)(=O)c3ccccc3)CCN2S(=O)(=O)c2ccc(C)cc2)cc1 (stereo unspecified)	-10	3	-1	-10	-5	x	x
COc1ccc2c(c1)c(=O)oc1cc(OCC(=O)N3CCCC(C)C3)ccc12 (stereo unspecified)	33	4	9	13	8	x	x
Nc1ccc2c3c(cccc13)C(=O)N(c1ccccc1)C2=O	-11	-7	-154	60*	-50	146*	115*
CCOC(=O)c1c(NC(C)=O)sc2c(OCC(O)CN(CC)CC)c(Br)ccc12 (stereo unspecified)	7	4	2	76*	1	7	2
Cc1cc(/C=N/Nc2ccc([N+](=O)[O-])cn2)c(C)n1-c1ccccc1	6	1	13	1	-19	x	x
Cc1ccccc1-c1ccc(=O)n(CC(=O)Nc2ccc(S(=O)(=O)N(C)C)cc2)n1	-8	1	-1	-2	2	x	x
CCOC(=O)C1=C(C)N=c2sc(=Cc3ccc(OCC(=O)O)cc3)c(=O)n2C1c1ccc(Cl)cc1 (stereo unspecified)	x	76*	10	92*	44*	99*	-5	Beacon interf DR=>99
Cn1ccsc1=NC(=O)c1ccc([N+](=O)[O-])o1	65*	2	36	59*	-19	3	0
N#Cc1ccccc1/C=N/Nc1nc(-c2ccccc2)c2cc(Cl)ccc2n1	9	11	2	66*	-6	4	-3
O=C(N/N=C/c1ccc([N+](=O)[O-])o1)c1cc2c(ccc3ccccc32)o1	94*	79*	95*	85*	2	8	-9
O=C(COc1ccc2c3c(c(=O)oc2c1)CCCC3)NCc1ccncc1	-5	-1	0	4	-5	x	x
COc1ccc(CCNC(=O)c2ccc(OCc3c(C)noc3C)cc2)cc1OC	-2	0	-3	54*	-6	10	9
CCN(CC)CCn1c2ccccc2c2cnc(N)c(C#N)c21	0	-1	-1	61*	1	38*	3	Beacon interf DR=>99
COc1ccc([N+](=O)[O-])c(OC)c1C(=O)NC(=O)Nc1c(F)cc(F)cc1F	0	-2	-1	1	-14	x	x
CC(C)C(CCNC(=O)CC(Cc1ccccc1)c1ccco1)c1ccco1 (stereo unspecified)	-7	1	3	61*	0	1	-1
O=C1CC(c2ccco2)Sc2nc3ccccc3n21 (stereo unspecified)	0	1	7	56*	11	5	5
O=C(O)CN1C(=O)/C(=C\c2ccccc2OCc2ccc(Cl)cc2Cl)SC1=S	6	7	16	20	12	x	x
O=C(Nc1ccc(N2CCCCC2)cc1)c1ccccc1	-4	0	1	-7	-6	x	x
Cc1c(NS(=O)(=O)c2cc(C(=O)OCC(=O)c3ccccc3F)ccc2Cl)c(=O)n(-c2ccccc2)n1C	x	-2	0	63*	-3	2	3
CCOc1ccc(C(=O)NCCC(=O)N2CCC3(CC2)NCCc2[nH]cnc23)cc1OCC	-9	-2	1	0	-3	x	x
C=CCn1c(SCC(C)=O)nc2scc(-c3ccco3)c2c1=O	19	25	9	75*	24	7	5
CCOC(=O)C1CCCN(C(=O)c2cc(-c3ccco3)nc3ccccc23)C1 (stereo unspecified)	85*	51*	20	100*	24	65*	-1	Beacon interf DR=>99

Screening results deposited in PubChem BioAssay by Sanford-Burnham Center for Chemical Genomics.
